Data: ChEMBL document CHEMBL5724801, “EUbOPEN Chemogenomics Library - Multiplex” (2024)
Several values for one entry are separate records, joined by “and”; a condition that tells them apart may be missing. Equal values may be shown once.

Test system: HEK-293T
Assay: Multiplex assay against HEK293T
Type: toxicity, cell-based
Conditions: human
In short: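 Imaging took place on a CQ1 microscope at 37°C and 5% CO2 once compound had been added to live cells stained at seeding with Hoechst33342, BioTracker Green Microtubule Cytoskeleton Dye, MitoTracker Red and Annexin V Alexa Fluor 680. CellPathfinder machine-learning gating classed cells as Hoechst high-intensity objects or normal cells, classed normal cells as having healthy, pyknosed or fragmented nuclei, and classed pyknosed cells as mitotic or apoptotic. Tubulin, mitochondrial-mass and membrane-permeability phenotypes are per cents of the healthy-nucleus cells.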

[1] = 12 h, 1 µM, compound concentration 1 uM
[2] = 12 h, 10 µM, compound concentration 10 uM
[3] = 24 h, 1 µM, compound concentration 1 uM
[4] = 24 h, 10 µM, compound concentration 10 uM
[5] = 48 h, 1 µM, compound concentration 1 uM
[6] = 48 h, 10 µM, compound concentration 10 uM

COCCNc1cc(NC(=O)N2CCCc3cc(CN4CCOCC4=O)c(C=O)nc32)ncc1C#N
Population Apoptotic (%) [1]: 8.39% and 10.83% | Population Fragmented Nuclei (%) [1]: 1.89% and 2% | Population Hoechst High Intensity Objects (%) [1]: 0% and 0.66% | Population Membrane Permeable-Phenotype (%) [1]: 0.45% and 0% | Population Mitochondria Different-Phenotype (%) [1]: 40% and 29.63% | Population Mitotic Cells (%) [1]: 91.61% and 89.17% | Population Normal (%) [1]: 100% and 99.34% | Population Pyknosed Nuclei (%) [1]: 38.65% and 80% | Total Cell Count [1]: 370 and 151 | Population Apoptotic (%) [2]: 13.28% and 9.24% | Population Fragmented Nuclei (%) [2]: 3.21% and 5.33% | Population Hoechst High Intensity Objects (%) [2]: 0.71% and 0% | Population Membrane Permeable-Phenotype (%) [2]: 0.7% and 4.35% | Population Mitochondria Different-Phenotype (%) [2]: 34.27% and 17.39% | Population Mitotic Cells (%) [2]: 86.72% and 90.76% | Population Normal (%) [2]: 99.29% and 100% | Population Pyknosed Nuclei (%) [2]: 45.71% and 79.33% | Population Tubulin-Different-Phenotype (%) [2]: 22.38% and 30.43% | Total Cell Count [2]: 282 and 150 | Population Apoptotic (%) [3]: 12.59% and 11.28% | Population Fragmented Nuclei (%) [3]: 1.33% and 4.05% | Population Hoechst High Intensity Objects (%) [3]: 0% | Population Membrane Permeable-Phenotype (%) [3]: 1.6% and 0% | Population Mitochondria Different-Phenotype (%) [3]: 19.15% and 9.09% | Population Mitotic Cells (%) [3]: 87.41% and 88.72% | Population Normal (%) [3]: 100% | Population Pyknosed Nuclei (%) [3]: 27.19% and 76.88% | Population Apoptotic (%) [4]: 27.05% and 20.97% | Population Fragmented Nuclei (%) [4]: 2.91% and 3.95% | Population Healthy Nuclei (%) [4]: 67.48% and 25.99% | Population Hoechst High Intensity Objects (%) [4]: 0.24% and 0% | Population Membrane Permeable-Phenotype (%) [4]: 1.44% and 0% | Population Mitochondria Different-Phenotype (%) [4]: 24.82% and 19.57% | Population Mitotic Cells (%) [4]: 72.95% and 79.03% | Population Normal (%) [4]: 99.76% and 100% | Population Pyknosed Nuclei (%) [4]: 29.61% and 70.06% | Population Tubulin-Different-Phenotype (%) [4]: 39.21% and 21.74% | Total Cell Count [4]: 413 and 177 | Population Apoptotic (%) [5]: 7.19% and 11.39% | Population Fragmented Nuclei (%) [5]: 2.68% and 2.4% | Population Healthy Nuclei (%) [5]: 85.58% and 59.62% | Population Hoechst High Intensity Objects (%) [5]: 0% | Population Membrane Permeable-Phenotype (%) [5]: 6% and 3.23% | Population Mitochondria Different-Phenotype (%) [5]: 14.96% and 30.65% | Population Mitotic Cells (%) [5]: 92.81% and 88.61% | Population Normal (%) [5]: 100% | Population Apoptotic (%) [6]: 11.67% and 18.75% | Population Fragmented Nuclei (%) [6]: 2.84% and 5.15% | Population Healthy Nuclei (%) [6]: 81.65% and 53.65% | Population Hoechst High Intensity Objects (%) [6]: 0% | Population Membrane Permeable-Phenotype (%) [6]: 4.91% and 4% | Population Mitochondria Different-Phenotype (%) [6]: 35.13% and 34.4% | Population Mitotic Cells (%) [6]: 88.33% and 81.25% | Population Normal (%) [6]: 100% | Population Pyknosed Nuclei (%) [6]: 15.5% and 41.2%

CC(C)C[C@H](NC(=O)c1cc2ccccc2s1)C(=O)N1CCN(C(=O)[C@H](CO)NS(=O)(=O)c2ccc(Cl)cc2Cl)CC1
Population Apoptotic (%) [1]: 10.07% and 13.45% | Population Fragmented Nuclei (%) [1]: 3.47% and 8.64% | Population Healthy Nuclei (%) [1]: 52.68% and 17.9% | Population Hoechst High Intensity Objects (%) [1]: 0.31% and 0% | Population Membrane Permeable-Phenotype (%) [1]: 1.8% and 0% | Population Mitochondria Different-Phenotype (%) [1]: 37.13% and 31.03% | Population Mitotic Cells (%) [1]: 89.93% and 86.55% | Population Normal (%) [1]: 99.69% and 100% | Population Pyknosed Nuclei (%) [1]: 43.85% and 73.46% | Population Tubulin-Different-Phenotype (%) [1]: 16.17% and 48.28% | Total Cell Count [1]: 318 and 162 | Population Apoptotic (%) [2]: 19.05% and 16.13% | Population Fragmented Nuclei (%) [2]: 2.43% and 2.16% | Population Hoechst High Intensity Objects (%) [2]: 0.69% and 0% | Population Membrane Permeable-Phenotype (%) [2]: 0.88% and 0% | Population Mitotic Cells (%) [2]: 80.95% and 83.87% | Population Normal (%) [2]: 99.31% and 100% | Population Pyknosed Nuclei (%) [2]: 58.33% and 89.21% | Population Tubulin-Different-Phenotype (%) [2]: 87.61% and 58.33% | Total Cell Count [2]: 290 and 139 | Population Apoptotic (%) [3]: 16.78% and 26.05% | Population Fragmented Nuclei (%) [3]: 1.48% and 4.6% | Population Healthy Nuclei (%) [3]: 67.09% and 27.01% | Population Hoechst High Intensity Objects (%) [3]: 0% | Population Membrane Permeable-Phenotype (%) [3]: 2.83% and 2.13% | Population Mitochondria Different-Phenotype (%) [3]: 27.67% and 38.3% | Population Mitotic Cells (%) [3]: 83.22% and 73.95% | Population Normal (%) [3]: 100% | Population Pyknosed Nuclei (%) [3]: 31.43% and 68.39% | Population Tubulin-Different-Phenotype (%) [3]: 38.68% and 19.15% | Total Cell Count [3]: 474 and 174 | Population Apoptotic (%) [4]: 47.8% and 42.62% | Population Fragmented Nuclei (%) [4]: 3.25% and 4.03% | Population Hoechst High Intensity Objects (%) [4]: 0.65% and 0% | Population Membrane Permeable-Phenotype (%) [4]: 0% and 4.76% | Population Mitochondria Different-Phenotype (%) [4]: 74.82% and 42.86% | Population Mitotic Cells (%) [4]: 52.2% and 57.38% | Population Normal (%) [4]: 99.35% and 100% | Population Pyknosed Nuclei (%) [4]: 51.62% and 81.88% | Population Tubulin-Different-Phenotype (%) [4]: 100% and 90.48% | Total Cell Count [4]: 310 and 149 | Population Apoptotic (%) [5]: 11.27% and 26% | Population Fragmented Nuclei (%) [5]: 1.67% and 1.87% | Population Healthy Nuclei (%) [5]: 84.35% and 51.4% | Population Hoechst High Intensity Objects (%) [5]: 0.1% and 0.47% | Population Membrane Permeable-Phenotype (%) [5]: 6.07% and 4.55% | Population Mitochondria Different-Phenotype (%) [5]: 35.82% and 54.55% | Population Mitotic Cells (%) [5]: 88.73% and 74% | Population Normal (%) [5]: 99.9% and 99.53% | Population Apoptotic (%) [6]: 55.17% and 79.57% | Population Fragmented Nuclei (%) [6]: 2.27% and 2.56% | Population Healthy Nuclei (%) [6]: 64.87% and 37.82% | Population Hoechst High Intensity Objects (%) [6]: 0.28% and 0% | Population Membrane Permeable-Phenotype (%) [6]: 1.31% and 1.69% | Population Mitochondria Different-Phenotype (%) [6]: 97.38% and 91.53% | Population Mitotic Cells (%) [6]: 44.83% and 20.43% | Population Normal (%) [6]: 99.72% and 100% | Population Pyknosed Nuclei (%) [6]: 32.86% and 59.62% | Population Tubulin-Different-Phenotype (%) [6]: 94.32% and 98.31% | Total Cell Count [6]: 354 and 156
